Reference: ChEMBL document CHEMBL1127480, “Evaluation of a vitamin-cloaking strategy for oligopeptide therapeutics: biotinylated HIV-1 protease inhibitors” (J Med Chem, 1994)
Active and inactive are the calls of the source. The calls are words filed in the database; no cut-off is given here.

Tests used:
[1] = test system: CV-1; assay: Inhibition of p24 expression was measured at 1 uM using vVK/CV-1 assay; assay type: functional, Cercopithecidae; settings: Chlorocebus aethiops
[2] = target: Human immunodeficiency virus type 1 protease (Human immunodeficiency virus 1, UniProt Q72874); assay: In vitro inhibitory activity against […]
[3] = test system: CV-1; assay: Inhibition of p24 expression was measured at 1 uM using vVK/CV-1 assay; Inactive; assay type: functional, cell-based; settings: Cercopithecidae
[4] = test system: Caco-2; assay: % control value in caco-2-cell monolayer; assay type: functional, Homo sapiens; design: concentration or dose not given beside the values
How it was run: (§1)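 Caco-2 monolayers (passage 25) on Transwell inserts, equilibrated 30 min in HBSS with 25 mM glucose, 10 mM Hepes pH 7.35 at 37 °C. Apical side given 10 nM [3H]biotin alone or with 300 μM unlabeled biotin or conjugate (final MeOH 1–5%). Basolateral samples taken over time; [3H]mannitol integrity marker; Student's t-test; triplicate determinations.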

[5] = test system: Caco-2; assay: Effect on the apical to basolateral transport of [3H]biotin in caco-2-cell monolayer; assay type: functional, Homo sapiens; how it was run: as §1
[6] = Inhibition of p24 expression in PBMC assay on day 4 at concentration of 100 nM; assay type: functional; settings: Homo sapiens, 96 h
[7] = Inhibition of viral RNA in HIVD34-infected PBMC assay on day 4 at concentration of 10 nM; assay type: functional; settings: Homo sapiens, 96 h
[8] = Inhibition of viral RNA in PBMC assay on day 4 at concentration of 100 nM; assay type: functional; settings: Homo sapiens, 96 h
[9] = p24 expression was measured by PBMC assay on day 4 at concentration of 10 nM; assay type: functional; settings: Homo sapiens, 96 h
[10] = p24 expression was measured by PBMC assay on day 4 at concentration of 1 nM; assay type: functional; settings: Homo sapiens, 96 h
[11] = Inhibition of viral RNA in HIVD34-infected PBMC assay on day 4 at concentration of 1 nM; assay type: functional; settings: Homo sapiens, 96 h
[12] = test system: CV-1; assay: Inhibition of p24 expression was measured at 1 uM using vaccinia virus vVK/CV-1 assay; Inactive; assay type: functional, cell-based; settings: Cercopithecidae
[13] = Inhibition of p24 expression in HIVD34-infected PBMC assay on day 4 at concentration of 100 nM; assay type: functional; settings: Homo sapiens, 96 h
[14] = Inhibition of p24 expression in HIVD34-infected PBMC assay on day 4 at concentration of 10 nM; assay type: functional; settings: Homo sapiens, 96 h
[15] = Inhibition of viral RNA in HIVD34-infected PBMC assay on day 4 at a concentration of 100 nM; assay type: functional; settings: Homo sapiens, 96 h
[16] = Inhibition of p24 expression in HIVD34-infected PBMC assay on day 4 at concentration of 1 nM; assay type: functional; settings: Homo sapiens, 96 h
[17] = Inhibition of p24 expression in HIVD34-infected PBMC assay on day 4 at concentration of 4 nM; assay type: functional; settings: Homo sapiens, 96 h
[18] = Inhibition of p24 expression in HIVD34-infected PBMC assay on day 4 at concentration of 40 nM; assay type: functional; settings: Homo sapiens, 96 h
[19] = Inhibition of viral RNA in HIVD34-infected PBMC assay on day 4 at concentration of 4 nM; assay type: functional; settings: Homo sapiens, 96 h
[20] = Inhibition of viral RNA in HIVD34-infected PBMC assay on day 4 at concentration of 40 nM; assay type: functional; settings: Homo sapiens, 96 h

CC[C@@H](C)[C@H](NC(=O)[C@H](C(C)C)[C@@H](O)[C@H](O)[C@H](CC1CCCCC1)NC(=O)c1ccccc1SCCCCC[C@@H]1SCC2NC(=O)NC21)C(=O)NCCc1scnc1C (some centres undefined)
inhibition at 1 µM [1]: 34%
Ki [2]: 0.004 µM

CC[C@@H](C)[C@H](NC(=O)[C@H](C(C)C)[C@@H](O)[C@H](O)[C@H](CC1CCCCC1)NC(=O)CCCCCNC(=O)CCCC[C@@H]1SCC2NC(=O)N[C@@H]21)C(=O)NCc1ccccn1 (some centres undefined)
inhibition [3]: inactive
Control [4]: 111%
Ki [2]: 0.02 µM
Transport [5]: 20.6 pM min-1 (mg of protein)-1

CC[C@@H](C)[C@H](NC(=O)[C@H](C(C)C)[C@@H](O)[C@H](O)[C@H](CC1CCCCC1)NC(=O)CCCC[C@@H]1SCC2NC(=O)NC21)C(=O)NCCc1scnc1C (some centres undefined)
inhibition at 1 µM [1]: 15%
Ki [2]: 0.13 µM

CC[C@@H](C)[C@H](NC(=O)[C@H](C(C)C)[C@@H](O)[C@H](O)[C@H](CC1CCCCC1)NC(=O)c1ccccc1OCCCCC[C@@H]1SC[C@H]2NC(=O)N[C@@H]12)C(=O)NCc1ccccn1
inhibition at 1 µM [1]: 24%
Control [4]: 85%
inhibition at 0.1 µM [6]: 83%
inhibition at 0.01 µM [7]: 10%
inhibition at 0.1 µM [8]: 17%
inhibition at 0.01 µM [9]: 5%
inhibition at 0.001 µM [10]: 2%
Ki [2]: 0.01 µM
Transport [5]: 15.8 pM min-1 (mg of protein)-1
inhibition at 0.001 µM [11]: 15%

CC[C@@H](C)[C@@H](CNC(=O)CCCC[C@@H]1SC[C@@H]2NC(=O)NC21)NC(=O)[C@H](C(C)C)[C@@H](O)[C@H](O)[C@H](CC1CCCCC1)NC(=O)c1ccccc1OCCOc1ccccc1 (some centres undefined)
inhibition [12]: inactive
Ki [2]: > 0.1 µM

CC[C@H](C)[C@H](NC(=O)[C@H](C(C)C)[C@@H](O)[C@H](O)[C@H](CC1CCCCC1)NC(=O)[C@H](Cc1c[nH]cn1)NC(=O)COc1cccc2ccccc12)C(=O)NCc1ccccn1
inhibition at 1 µM [1]: > 80%
inhibition at 0.1 µM [13]: 95%
inhibition at 0.01 µM [14]: 82%
inhibition at 0.1 µM [15]: 98%
inhibition at 0.01 µM [7]: 80%
Ki [2]: < 0.001 µM
inhibition at 0.001 µM [16]: 38%
inhibition at 0.001 µM [11]: 30%

CC[C@@H](C)[C@H](NC(=O)[C@H](C(C)C)[C@@H](O)[C@H](O)[C@H](CC1CCCCC1)NC(=O)[C@@H](NC(=O)CCCC[C@H]1SC[C@H]2NC(=O)NC21)C(C)C)C(=O)NCc1ccccn1 (some centres undefined)
inhibition at 1 µM [1]: 26%
Control [4]: 122%
inhibition at 0.01 µM [14]: 11%
inhibition at 0.1 µM [6]: 89%
inhibition at 0.01 µM [7]: 22%
inhibition at 0.1 µM [8]: 69%
Ki [2]: < 0.004 µM
inhibition at 0.001 µM [16]: 7%
Transport [5]: 22.7 pM min-1 (mg of protein)-1
inhibition at 0.001 µM [11]: 18%

O=C(O)CCCC[C@@H]1SC[C@@H]2NC(=O)N[C@@H]21 [BIOTIN]
Control [4]: 0%
Transport [5]: 0 pM min-1 (mg of protein)-1

CC[C@@H](C)[C@H](NC(=O)[C@H](C(C)C)[C@@H](O)[C@H](O)[C@H](CC1CCCCC1)NC(=O)CCCC[C@@H]1SCC2NC(=O)N[C@@H]21)C(=O)NCc1ccccn1 (some centres undefined)
inhibition at 1 µM [1]: 9%
Control [4]: 129%
Ki [2]: 0.045 µM
Transport [5]: 24.1 pM min-1 (mg of protein)-1

CC[C@@H](C)[C@H](NC(=O)[C@H](C(C)C)[C@@H](O)[C@H](O)[C@H](CC1CCCCC1)NC(=O)c1ccccc1SCCCCC[C@@H]1SCC2NC(=O)NC21)C(=O)NCc1ccccn1 (some centres undefined)
Ki [2]: 0.053 µM

Cc1cn([C@H]2C[C@H](N=[N+]=[N-])[C@@H](CO)O2)c(=O)[nH]c1=O [ZIDOVUDINE]
inhibition at 0.004 µM [17]: 2%
inhibition at 0.04 µM [18]: 81%
inhibition at 0.004 µM [19]: 0%
inhibition at 0.04 µM [20]: 90%
